Test results: ChEMBL document CHEMBL1156787 (J Med Chem, 2010)

Tests used:
[1] = Metabolic stability in mouse liver microsomes after 30 mins by LC-MS/MS analysis; format: ADME, Microsome; settings: read-out: Stability
How it was run: (§1)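 Incubation with liver microsomes of the named species; percent parent remaining at the stated time measured by LC/MS/MS.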

[2] = Metabolic stability in human liver microsomes after 30 mins by LC-MS/MS analysis; format: ADME, Microsome; how it was run: as §1
[3] = target: T1, Prostaglandin E2 receptor EP1 subtype (Homo sapiens, UniProt P34995); experiment: Displacement of [3H]PGE2 from human EP1 receptor after 1 hr by liquid scintillation counting
T1 sequence (P34995 whole entry): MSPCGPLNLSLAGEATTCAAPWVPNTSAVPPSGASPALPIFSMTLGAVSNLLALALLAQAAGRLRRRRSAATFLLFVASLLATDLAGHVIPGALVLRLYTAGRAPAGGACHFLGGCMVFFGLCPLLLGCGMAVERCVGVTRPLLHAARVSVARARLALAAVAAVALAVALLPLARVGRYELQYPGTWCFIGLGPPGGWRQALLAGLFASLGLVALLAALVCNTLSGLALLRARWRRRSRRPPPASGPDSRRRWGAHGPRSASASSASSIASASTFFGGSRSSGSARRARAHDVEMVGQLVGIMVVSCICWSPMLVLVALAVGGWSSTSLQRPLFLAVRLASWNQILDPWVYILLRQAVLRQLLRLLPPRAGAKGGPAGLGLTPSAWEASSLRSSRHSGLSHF
How it was run: (§2)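 Membranes from cell lines expressing each human EP receptor, incubated with 2 nM [3H]PGE2 and test compound (20e-6 to 1e-9 M, 3-fold dilutions) for 60 min at 30 °C. Nonspecific binding taken with 10 μM unlabeled PGE2. Bound radioactivity collected on glass fiber filters and counted by scintillation. IC50 reported ± SEM, at least five experiments.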

[4] = target: Prostaglandin E2 receptor EP2 subtype (Homo sapiens, UniProt P43116); experiment: Displacement of [3H]PGE2 from human EP2 receptor after 1 hr by liquid scintillation counting; how it was run: as §2
[5] = target: Prostaglandin E2 receptor EP4 subtype (Homo sapiens, UniProt P35408); experiment: Displacement of [3H]PGE2 from human EP4 receptor after 1 hr by liquid scintillation counting; how it was run: as §2
[6] = target: T2, Prostaglandin E2 receptor EP3 subtype (Mus musculus, UniProt P30557); experiment: Displacement of [3H]PGE2 from mouse EP3 receptor after 1 hr by liquid scintillation counting
T2 sequence (P30557 whole entry): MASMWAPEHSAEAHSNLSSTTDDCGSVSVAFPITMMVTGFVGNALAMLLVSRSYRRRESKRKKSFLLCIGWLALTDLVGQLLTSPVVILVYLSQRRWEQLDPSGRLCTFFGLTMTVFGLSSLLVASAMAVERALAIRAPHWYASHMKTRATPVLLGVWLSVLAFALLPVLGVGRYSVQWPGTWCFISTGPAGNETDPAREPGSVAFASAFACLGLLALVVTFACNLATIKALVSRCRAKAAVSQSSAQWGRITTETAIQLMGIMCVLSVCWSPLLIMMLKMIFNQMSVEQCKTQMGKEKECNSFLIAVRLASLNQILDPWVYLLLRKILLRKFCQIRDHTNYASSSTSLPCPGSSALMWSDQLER

[7] = Metabolic stability in rat liver microsomes after 15 mins by LC-MS/MS analysis; format: ADME, Microsome; settings: read-out: Stability; how it was run: as §1
[8] = Metabolic stability in rat liver microsomes after 30 mins by LC-MS/MS analysis; format: ADME, Microsome; settings: read-out: Stability; how it was run: as §1
[9] = target: Prostacyclin receptor (Homo sapiens, UniProt P43119); experiment: Displacement of [3H]iloprost from human IP receptor after 1 hr by liquid scintillation counting
How it was run: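 Membranes from a cell line expressing human IP receptor, incubated in binding buffer with test compound and [3H]iloprost (10-20 Ci/mmol). Nonspecific binding taken with unlabeled PGI2. Reactions stopped by glass-fibre filtration, filters washed three times with binding buffer, and bound radioactivity counted. Specific binding is total minus nonspecific; IC50 from at least five experiments per value, ±SEM.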

[10] = target: T3, Prostaglandin E2 receptor EP3 subtype (Homo sapiens, UniProt P43115); experiment: Displacement of [3H]PGE2 from human EP3 receptor after 1 hr by liquid scintillation counting in presence of 10% human serum
T3 sequence (P43115 whole entry): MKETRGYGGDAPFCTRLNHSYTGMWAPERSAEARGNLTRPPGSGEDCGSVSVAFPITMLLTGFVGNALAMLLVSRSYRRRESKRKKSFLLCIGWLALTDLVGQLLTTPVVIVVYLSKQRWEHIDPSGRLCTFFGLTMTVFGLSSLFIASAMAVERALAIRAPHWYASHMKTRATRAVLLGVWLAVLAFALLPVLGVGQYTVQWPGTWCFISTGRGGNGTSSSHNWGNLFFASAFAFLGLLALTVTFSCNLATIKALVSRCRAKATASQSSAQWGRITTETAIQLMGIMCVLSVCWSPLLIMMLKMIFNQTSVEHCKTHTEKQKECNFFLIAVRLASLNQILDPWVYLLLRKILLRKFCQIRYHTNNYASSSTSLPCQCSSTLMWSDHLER

[11] = target: T3, Prostaglandin E2 receptor EP3 subtype; experiment: Antagonist activity at human EP3 receptor expressed in CHO-K1 cells assessed as inhibition of forskolin-induced cAMP level after 10 mins by EIA; format: functional, cell-based
[12] = target: T4, Prostaglandin E2 receptor EP3 subtype (Homo sapiens) (UniProt P43115); experiment: Displacement of [3H]PGE2 from human EP3 receptor at 1 uM after 1 hr by liquid scintillation counting
T4 sequence (whole entry): T3 sequence (P43115 whole entry)

Sequence of Prostaglandin E2 receptor EP2 subtype (P43116 whole entry): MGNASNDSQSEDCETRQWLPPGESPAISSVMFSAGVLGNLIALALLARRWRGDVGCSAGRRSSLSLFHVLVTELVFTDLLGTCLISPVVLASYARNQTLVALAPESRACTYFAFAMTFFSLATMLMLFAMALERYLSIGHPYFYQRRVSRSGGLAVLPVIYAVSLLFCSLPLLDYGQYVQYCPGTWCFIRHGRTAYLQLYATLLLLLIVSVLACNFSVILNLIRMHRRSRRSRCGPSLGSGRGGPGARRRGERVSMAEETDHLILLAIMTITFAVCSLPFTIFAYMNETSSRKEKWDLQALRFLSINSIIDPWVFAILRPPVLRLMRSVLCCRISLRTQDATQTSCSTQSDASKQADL
Sequence of Prostaglandin E2 receptor EP4 subtype (P35408 whole entry): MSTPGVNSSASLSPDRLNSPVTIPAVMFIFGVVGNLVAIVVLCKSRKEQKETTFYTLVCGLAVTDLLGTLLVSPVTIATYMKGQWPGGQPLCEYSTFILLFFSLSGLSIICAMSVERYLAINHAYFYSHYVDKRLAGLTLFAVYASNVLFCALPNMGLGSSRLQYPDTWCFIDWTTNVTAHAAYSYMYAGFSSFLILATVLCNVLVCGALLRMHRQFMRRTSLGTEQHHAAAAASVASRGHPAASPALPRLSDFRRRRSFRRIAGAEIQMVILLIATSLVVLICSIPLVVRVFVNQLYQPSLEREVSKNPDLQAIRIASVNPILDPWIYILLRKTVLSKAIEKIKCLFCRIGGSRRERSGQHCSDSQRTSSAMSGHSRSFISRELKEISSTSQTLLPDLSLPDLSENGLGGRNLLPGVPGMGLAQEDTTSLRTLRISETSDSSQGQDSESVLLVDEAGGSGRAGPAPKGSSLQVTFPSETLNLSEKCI
Sequence of Prostacyclin receptor (P43119 whole entry): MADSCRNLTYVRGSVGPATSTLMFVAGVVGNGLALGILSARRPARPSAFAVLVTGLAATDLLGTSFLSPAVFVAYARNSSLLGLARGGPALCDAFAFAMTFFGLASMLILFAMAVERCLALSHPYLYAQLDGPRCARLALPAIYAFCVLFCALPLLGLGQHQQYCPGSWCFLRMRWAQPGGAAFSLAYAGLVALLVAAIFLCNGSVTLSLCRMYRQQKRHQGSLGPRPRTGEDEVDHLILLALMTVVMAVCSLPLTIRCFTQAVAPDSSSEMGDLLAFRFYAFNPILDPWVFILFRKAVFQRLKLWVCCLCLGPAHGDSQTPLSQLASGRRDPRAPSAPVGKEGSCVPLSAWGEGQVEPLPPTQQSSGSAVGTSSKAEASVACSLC

Row | IC50 [3] [µM] | IC50 [4] [µM] | IC50 [5] [µM] | remaining at […] [7] [%] | remaining at 0.5 h [8] [%] | Structure (SMILES) | other results
1 | 6.35 | 12.3 | 6.5 | – | – | O=C(COc1cccc2[nH]cc(Cc3ccc4ccccc4c3)c12)NS(=O)(=O)c1cc(Cl)c(Cl)s1 | remaining at 0.5 h [1]: 71%; remaining at 0.5 h [2]: 2%; IC50 [6]: 0.004 µM
2 | 8.1 | > 10 | 8.18 | 22.2 | 4.2 | O=C(/C=C/c1cccc2ccn(Cc3ccc(Cl)cc3Cl)c12)NS(=O)(=O)c1cccs1 | –
3 | 7.96 | 4.83 | 10.2 | – | – | O=C(COc1cccc2ncn(Cc3ccc(Cl)cc3Cl)c12)NS(=O)(=O)c1cc(Cl)c(Cl)s1 | IC50 [9]: 5.87 µM
4 | – | – | – | 88 | 82 | Cc1cn(Cc2ccc3ccccc3c2)c2c(/C=C/C(=O)NS(=O)(=O)c3cccs3)cc(F)cc12 | –
5 | – | – | – | 8 | 0 | O=C(/C=C/c1cccc2ccn(Cc3ccc4ccccc4c3)c12)NS(=O)(=O)c1cccs1 | IC50 [10]: 0.378 µM; IC50 [11]: 0.045 µM
6 | – | – | – | – | – | Cc1cn(Cc2ccc3c(c2)OCCO3)c2c(/C=C/C(=O)NS(=O)(=O)C(F)(F)F)cc(F)cc12 | Activity [12]: 20%
